From article PMC4361481 (Journal of Biomolecular Screening, 2015)

What was measured:
H3K27me3 [1] = conditions: mutant EZH2-bearing lymphoma cells; cited from earlier work
MDA-MB-231 cells = test: Number of analyzed nuclei; format: cell-based; conditions: MDA-MB-231, 3 days, maximal effect, concentration not given
Method in brief: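 Proliferation was read from the same 3-day high-content assay in 384-well plates at 37 °C, 5% CO2. Nuclei were counted in the Hoechst (4 µg/mL) DNA channel. Segmentation used a gray-level threshold and minimum/maximum nuclear diameter set on DMSO-treated controls, which excluded debris. Total nuclei per well served as cell number and were expressed as % of DMSO control, in triplicate.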

H3K27me3 [2] = test: H3K27me3 HCA assay, MDA-MB-231 cells, 384-well format; format: cell-based; conditions: MDA-MB-231, 3 days
Method in brief: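 MDA-MB-231 cells were plated in 384-well plates 24 h before compound, diluted in medium from a 10 mM DMSO stock (final DMSO ≤0.6%). Treatment was 3 µM over a time course or a concentration series for 3 days, at 37 °C, 5% CO2. H3K27me3 immunofluorescence used PFA fixation and Triton permeabilization, primary antibody 16 h at 4 °C, plus Hoechst. Confocal imaging averaged about 1500–2000 nuclei; triplicates, % of DMSO control.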

| SMILES | time at which loss of H3K27me3 was apparent (H3K27me3 [1]) [h] | time required for full effects on H3K27me3 (H3K27me3 [1]) | cell number, % of DMSO control (MDA-MB-231 cells) [%] | global H3K27me3 level at maximum reduction, % of DMSO control (H3K27me3 [2]) [%] |
| --- | --- | --- | --- | --- |
| Cc1cc(C)c(CNC(=O)c2cc(-c3ccc(CN4CCOCC4)cc3)cc3c2cnn3C2CCCC2)c(=O)[nH]1 [EPZ005687] | 24 | up to 5 days |  |  |
| Nc1nccc2c1ncn2C1C=C(CO)C(O)C1O (stereo not shown) [DZNep, 3-deazaneplanocin A] |  |  | 45 | 65 |
